Molecules are shown by their SMILES. pIC50: −log10 of the molar value.

Sequence of Mitogen-activated protein kinase 10 (P53779 whole entry): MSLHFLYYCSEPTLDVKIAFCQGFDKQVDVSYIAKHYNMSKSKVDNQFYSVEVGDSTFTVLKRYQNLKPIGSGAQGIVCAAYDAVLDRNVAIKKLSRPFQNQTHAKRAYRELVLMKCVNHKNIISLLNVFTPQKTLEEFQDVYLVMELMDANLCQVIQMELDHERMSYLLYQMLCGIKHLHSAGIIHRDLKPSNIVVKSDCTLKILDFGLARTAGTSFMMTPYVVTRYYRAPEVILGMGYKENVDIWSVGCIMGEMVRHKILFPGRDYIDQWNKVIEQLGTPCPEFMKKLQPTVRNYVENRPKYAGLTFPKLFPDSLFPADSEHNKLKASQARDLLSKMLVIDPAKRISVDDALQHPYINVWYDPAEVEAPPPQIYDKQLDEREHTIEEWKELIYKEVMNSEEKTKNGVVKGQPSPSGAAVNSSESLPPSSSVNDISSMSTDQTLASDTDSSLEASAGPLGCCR

The experiment addresses Mitogen-activated protein kinase 10 (Homo sapiens, UniProt P53779). As to the kind of experiment: Inhibition of JNK3 by HTRF assay. The method in brief:
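JNK3 phosphorylation of biotinylated-ATF2, final 0.3 nM JNK3, 0.4 nM substrate, 1 μM ATP. The phospho-Thr71-ATF-2 product is detected with a Europium-cryptate-labeled anti-phospho-Thr71-ATF-2 antibody. IC50 values are means of three experiments.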
Turning to `c1ccc(-c2ccc(-c3cnc4ccc5ccncc5c4c3)cc2)cc1`, the pIC50 was less than 4.70.

For the compound `c1cc2ccc3ncc(-c4ccc(N5CCOCC5)cc4)cc3c2cn1`, the pIC50 was 5.89.

The compound `c1ccc(-c2cnc3ccc4ccncc4c3c2)cc1` gave a pIC50 of 6.00. This pIC50 and that of the compound before are within 0.2 log units of each other.

In turn, `CS(=O)(=O)N(c1ccc(-c2cnc3ccc4ccncc4c3c2)cc1)S(C)(=O)=O` had a pIC50 of 6.68.

On to `CS(=O)(=O)Nc1ccc(-c2cnc3cccc(Nc4ncccn4)c3c2)cc1`, for which the pIC50 is 6.32.

`c1cc2ccc3ncc(-c4ccc(-c5ccn[nH]5)cc4)cc3c2cn1` had a pIC50 of 5.44.

With `CS(=O)(=O)Nc1ccc(-c2cnc3cccc(Nc4ncccc4Cl)c3c2)cc1`, the negative-log IC50 (pIC50) is 4.82.

`CS(=O)(=O)Nc1ccc(-c2cnc3cccc(Nc4ccc(Cl)cn4)c3c2)cc1` gave a pIC50 of 6.92.

Consider `CC(=O)Nc1ccc(-c2cnc3ccc4ccncc4c3c2)cc1`, for which the negative-log IC50 (pIC50) was 6.28. This pIC50 lies 0.64 log units lower than the previous one.

With `CC(=O)N(C(C)=O)c1ccc(-c2cnc3ccc4ccncc4c3c2)cc1`, the negative logarithm of the IC50 (pIC50) was 5.80.

Regarding `CS(=O)(=O)Nc1ccc(-c2cnc3ccc4ccncc4c3c2)cc1`, the pIC50 is 6.03. Compared with the last compound, the pIC50 is 0.23 log units higher.

`Nc1ccc(-c2cnc3ccc4ccncc4c3c2)cc1` had a pIC50 of 6.29.

(Values after ChEMBL document CHEMBL1140546, “3,5-Disubstituted quinolines as novel c-Jun N-terminal kinase inhibitors” (Bioorg Med Chem Lett, 2007).)
